# Results published in ChEMBL document CHEMBL1811907, “Chemical and biological evaluation of dipeptidyl boronic acid proteasome inhibitors for use in prodrugs and pro-soft drugs targeting solid tumors” (J Med Chem, 2011).
# Columns and labels:
# [1] = Inhibition of chymotrypsin-like activity of 20S proteasome using suc-LLVY-AMC as substrate preincubated for 10 mins before substrate addition at pH 2.0 by fluorescence assay
# How it was run: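 Inhibitor from 0.1 M ethanol stock diluted into pH 2.0 buffer (0.148 M HCl, 0.052 M KCl) and equilibrated overnight at room temperature (24 h per text). 20S proteasome SDS-activated, preincubated 10 min with inhibitor; Suc-LLVY-AMC added; fluorescence (ex 360/em 460 nm) read after 30 min. Assay-well pH checked. Quadruplicates; variable-slope sigmoidal fit.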
# [2] = Inhibition of chymotrypsin-like activity of 20S proteasome using suc-LLVY-AMC as substrate preincubated for 10 mins before substrate addition at pH 7.6 by fluorescence assay
# How it was run: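 Inhibitor from 0.1 M ethanol stock diluted into pH 7.6 buffer (25 mM HEPES, 0.5 mM EDTA) and equilibrated overnight at room temperature (24 h per text). SDS-activated 20S proteasome preincubated 10 min with inhibitor before Suc-LLVY-AMC; fluorescence ex 360/em 460 nm after 30 min. Quadruplicates; variable-slope sigmoidal fit.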
# [3] = Inhibition of intracellular chymotrypsin-like activity of 20S proteasome in human HEK293 cells after 24 hrs by fluorescence plate reader; format: cell-based; settings: HEK293, 24 h
# How it was run: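 HEK 293 ZsGreen proteasome-sensor cells (stable ZsGreen–ornithine decarboxylase degron fusion, G418 maintenance) seeded 3.2 × 10⁴ per well, grown 24 h. Then 24 h with inhibitor at 37 °C, 5% CO₂. Cells lysed in HEPES/EDTA/5% Triton buffer for 1 h; fluorescence ex 485/em 535 nm. Quadruplicates; variable-slope sigmoidal fit.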
# HEK293 [4] = assay: Ratio of IC50 for intracellular chymotrypsin-like activity of 20S proteasome in human HEK293 cells to IC50 for in vitro chymotrypsin-like activity of 20S proteasome; format: cell-based
# [5] = Cytotoxicity against human FSCLL cells after 24 hrs by MTT assay; format: cell-based
# How it was run: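 Cells seeded at 3.2 × 10⁴ per well, grown 24 h at 37 °C, 5% CO₂, then exposed to inhibitor dilutions 24 h. Inhibitor from 0.1 M ethanol stock, pre-equilibrated overnight in pH 2.0 or pH 7.6 buffer. MTT (5 mg/mL) added for 3 h; formazan dissolved overnight in acidic Triton/isopropanol; A570 read. Quadruplicates; variable-slope sigmoidal fit.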
# [6] = Ratio of CC50 for human follicular small-cell lymphocytic leukemia cells to IC50 for chymotrypsin-like activity of 20S proteasome at pH 2.0
# [7] = Ratio of CC50 for human follicular small-cell lymphocytic leukemia cells to IC50 for intracellular chymotrypsin-like activity of 20S proteasome in human HEK293 cells
# Mus musculus = species: Mus musculus; assay: Inhibition of proteasome in mouse tumor cells relative to inhibition in blood cells; format: subcellular; settings: concentration not given here
# HEK293 [8] = assay: Metabolic stability in human HEK293 cells assessed as aminopeptidase-mediated compound degradation at 10^-4 M after 24 hrs by LCMS analysis; format: ADME, cell-based; settings: hek293, 24 h, 100 µM
# How it was run: (§1)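 Intact cells, 2 × 10⁶ in 900 μL medium, incubated with inhibitor at 10⁻⁴ M for 24 h, 37 °C, 5% CO₂. Aliquots taken at time points and quenched in 1 M HCl containing Trp-Tyr internal standard. Analysed by ESI LCMS on C18 reversed phase.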
# [9] = Metabolic stability in human FSCLL cells assessed as aminopeptidase-mediated compound degradation at 10^-4 M after 24 hrs by LCMS analysis; format: ADME, cell-based; settings: 100 µM; how it was run: as §1
# HEK293 [10] = assay: Metabolic stability in human HEK293 cells assessed as cell lysate-mediated compound degradation at 10^-4 M after 24 hrs by LCMS analysis; format: ADME, cell-based; settings: hek293, 24 h, 100 µM
# [11] = Metabolic stability in human FSCLL cells assessed as cell lysate-mediated compound degradation at 10^-4 M after 24 hrs by LCMS analysis; format: ADME, cell-based; settings: 100 µM
Compound,IC50 [1],IC50 [2],IC50 [3],inhibition (Mus musculus),Stability (HEK293 [8]),Stability [9],Stability (HEK293 [10]),Stability [11],Ratio IC50 (HEK293 [4]),CC50 at 24 h [5],Ratio CC50/IC50 [6],Ratio CC50/IC50 [7]
CNCC(=O)N[C@@H](CC(C)C)B(O)O,39 nM,2200 nM,> 10000 nM,–,–,–,–,–,> 260,160 nM,4.1,<0.07
CC(C)C[C@H](NC(=O)[C@@H](N)Cc1ccc(O)cc1)B(O)O,42 nM,120 nM,> 10000 nM,–,–,–,–,–,> 240,160 nM,4,<0.02
CCCC[C@H](N)C(=O)N[C@@H](CC(C)C)B(O)O,75 nM,300 nM,> 10000 nM,–,–,–,–,–,> 130,950 nM,13,<0.1
CC(C)C[C@H](NC(=O)CNC(=O)c1cc(Cl)ccc1Cl)B1OC(=O)CC(CC(=O)O)(C(=O)O)O1 (stereo partly drawn),–,–,–,74.9%,–,–,–,–,–,–,–,–
CC(C)C[C@H](NC(=O)[C@@H](N)Cc1ccc(-c2ccccc2)cc1)B(O)O,50 nM,400 nM,1400 nM,–,–,–,–,–,30,–,–,–
CC(C)C[C@H](NC(=O)[C@@H](N)Cc1ccc(F)c(F)c1)B(O)O,81 nM,150 nM,2100 nM,–,–,–,–,–,26,–,–,–
CC(C)C[C@H](NC(=O)[C@@H](N)CC(C)C)B(O)O,66 nM,170 nM,> 10000 nM,–,–,–,–,–,> 150,–,–,–
CC(C)C[C@H](NC(=O)[C@H](C)N)B(O)O,50 nM,360 nM,> 10000 nM,–,Stable,Stable,Stable,Stable,> 200,3200 nM,64,<0.3
CC[C@H](N)C(=O)N[C@@H](CC(C)C)B(O)O,110 nM,300 nM,> 10000 nM,–,–,–,–,–,> 90,1500 nM,14,<0.2
CC(C)C[C@H](NC(=O)[C@@H](N)Cc1ccc2ccccc2c1)B(O)O,33 nM,220 nM,450 nM,–,–,–,–,–,13,–,–,–
CC(C)C[C@H](NC(=O)[C@@H](N)C(C)(C)O)B(O)O,90 nM,150 nM,> 10000 nM,–,–,–,–,–,> 110,–,–,–
CCC[C@H](N)C(=O)N[C@@H](CC(C)C)B(O)O,110 nM,540 nM,> 10000 nM,–,–,–,–,–,> 90,1100 nM,10,<0.1
CC(C)C[C@H](NC(=O)[C@@H](N)C1CCCCC1)B(O)O,240 nM,900 nM,> 10000 nM,–,–,–,–,–,> 40,–,–,–
CC(C)C[C@H](NC(=O)[C@@H](N)CC(N)=O)B(O)O,63 nM,770 nM,> 10000 nM,–,–,–,–,–,> 160,–,–,–
CC(C)C[C@H](NC(=O)[C@@H](N)C(c1ccccc1)c1ccccc1)B(O)O,110 nM,350 nM,1000 nM,–,–,–,–,–,9,–,–,–
CC(C)C[C@H](NC(=O)[C@@H](N)Cc1cccc(F)c1)B(O)O,82 nM,110 nM,1300 nM,–,–,–,–,–,16,–,–,–
CC(C)C[C@H](NC(=O)[C@@H](N)Cc1c(F)c(F)c(F)c(F)c1F)B(O)O,170 nM,470 nM,3300 nM,–,–,–,–,–,20,–,–,–
CC(C)C[C@H](NC(=O)[C@H](CO)NC(=O)c1cnccn1)B(O)O,16 nM,18 nM,2500 nM,–,–,–,–,–,150,210 nM,13,0.08
CC(C)C[C@H](NC(=O)[C@@H](NC(=O)c1cnccn1)C(C)(C)O)B(O)O,34 nM,28 nM,520 nM,–,–,–,–,–,15,–,–,–
CC(C)C[C@H](NC(=O)[C@H](Cc1ccccc1)NC(=O)[C@@H](N)CC(C)C)B(O)O,–,–,–,–,–,–,Unstable,Unstable,–,–,–,–
CC(C)C[C@H](NC(=O)[C@@H](N)Cc1cc(F)cc(F)c1)B(O)O,43 nM,100 nM,790 nM,–,–,–,–,–,18,47 nM,1,0.06
CC(C)C[C@H](NC(=O)[C@@H](N)[C@@H](C)O)B(O)O,80 nM,450 nM,> 10000 nM,–,–,–,–,–,> 120,2500 nM,30,<0.3
CC(C)C[C@H](NC(=O)[C@@H](N)Cc1cccc2ccccc12)B(O)O,26 nM,120 nM,150 nM,–,–,–,–,–,6,11 nM,0.4,0.07

# The remaining molecules from weak to strong by IC50 [1], led by results:
IC50 [1],IC50 [2],IC50 [3],inhibition (Mus musculus),Stability (HEK293 [8]),Stability [9],Stability (HEK293 [10]),Stability [11],Compound,Ratio IC50 (HEK293 [4]),CC50 at 24 h [5],Ratio CC50/IC50 [6],Ratio CC50/IC50 [7]
600 nM,3000 nM,> 10000 nM,–,–,–,–,–,CC(C)C[C@H](NC(=O)[C@@H](N)CC(C(=O)O)C(=O)O)B(O)O,> 20,–,–,–
510 nM,5200 nM,> 1000 nM,–,–,–,–,–,CC(C)C[C@H](NC(=O)[C@@H](N)Cc1cnc[nH]1)B(O)O,> 20,–,–,–
190 nM,1100 nM,> 10000 nM,–,–,–,–,–,CC(C)C[C@H](NC(=O)[C@@H](N)CO)B(O)O,> 50,1700 nM,8.9,<0.2
110 nM,180 nM,1800 nM,–,–,–,–,–,CC(C)C[C@H](NC(=O)CNC(=O)c1cnccn1)B(O)O,16,–,–,–
100 nM,150 nM,> 10000 nM,–,–,–,–,–,CC(C)C[C@H](NC(=O)[C@@H](N)C(C)(C)C)B(O)O,> 110,710 nM,7,<0.07
76 nM,140 nM,3100 nM,–,–,–,–,–,CC(C)C[C@H](NC(=O)[C@@H](N)Cc1ccccc1F)B(O)O,41,–,–,–
60 nM,130 nM,> 10000 nM,–,–,–,–,–,CC(C)C[C@H](NC(=O)[C@@H](N)Cc1ccc(F)cc1)B(O)O,> 170,79 nM,1.3,<0.01
37 nM,140 nM,> 10000 nM,–,Stable,Stable,Stable,Stable,CC(C)C[C@H](NC(=O)[C@@H](N)Cc1ccccc1)B(O)O,> 270,90 nM,2.4,<0.01
36 nM,610 nM,> 10000 nM,–,–,–,–,–,CC(C)C[C@H](NC(=O)CN(C)C)B(O)O,> 280,–,–,–
29 nM,100 nM,> 1000 nM,–,–,–,–,–,CC(C)C[C@H](NC(=O)[C@@H](N)Cc1c[nH]c2ccccc12)B(O)O,> 30,400 nM,14,<0.4
21 nM,430 nM,> 10000 nM,–,Stable,Stable,Stable,Stable,CC(C)C[C@H](NC(=O)CN)B(O)O,> 470,670 nM,30,<0.07
12 nM,25 nM,790 nM,–,–,–,–,–,CC(C)C[C@H](NC(=O)[C@@H](NC(=O)c1cnccn1)[C@@H](C)O)B(O)O,65,100 nM,8,0.12
